Data from ChEMBL document CHEMBL1817564, “Recognition of HIV TAR RNA by triazole linked neomycin dimers” (Bioorg Med Chem Lett, 2011).
The source made the active and inactive calls. No cut-off for these calls is given here.

Columns and labels:
Nucleic Acid [1] = assay: Binding affinity to HIV1 TAR RNA assessed as melting temperature at HIV1 TAR RNA to compound ratio of 1 at pH 6.8 by UV thermal denaturation assay; assay type: nucleic-acid assay; details: Human immunodeficiency virus 1
Outline: (§1)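 UV melting of HIV-1 TAR RNA (1 µM/strand) with ligand at 1 µM (ratio 1) in 100 mM KCl, 10 mM SC, 0.5 mM EDTA, pH 6.8. Tm taken from first-derivative plots of absorbance versus temperature; ΔTm is relative to RNA alone.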

Nucleic Acid [2] = assay: Binding affinity to HIV1 TAR RNA assessed as change in melting temperature at HIV1 TAR RNA to compound ratio of 1 at pH 6.8 by UV thermal denaturation assay; assay type: nucleic-acid assay; details: Human immunodeficiency virus 1; outline: as §1
Nucleic Acid [3] = assay: Inhibition of HIV1 TAR RNA; assay type: nucleic-acid assay, Human immunodeficiency virus 1
Nucleic Acid [4] = assay: Binding affinity to HIV1 TAR RNA at […] up to 3 by CD Spectroscopy; assay type: nucleic-acid assay; details: Human immunodeficiency virus 1
Outline: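 CD titration of HIV TAR RNA with incremental additions of neomycin dimer, covering drug/duplex ratio (rdd) 0 to 3. Read-out is molar ellipticity.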

Nucleic Acid [5] = assay: Binding affinity to HIV1 TAR RNA assessed as melting temperature at compound to TAR RNA ratio of 2 at pH 6.8 by UV thermal denaturation assay; assay type: nucleic-acid assay; details: Human immunodeficiency virus 1
Outline: (§2)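 TAR RNA UV thermal denaturation in 100 mM KCl, 10 mM SC, 0.5 mM EDTA, pH 6.8, with dimer:RNA at 2:1. Tm taken from first-derivative plots.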

Nucleic Acid [6] = assay: Binding affinity to HIV1 TAR RNA assessed as melting temperature at compound to TAR RNA ratio of 4 at pH 6.8 by UV thermal denaturation assay; assay type: nucleic-acid assay; details: Human immunodeficiency virus 1
Nucleic Acid [7] = assay: Binding affinity to HIV1 TAR RNA assessed as change in melting temperature at compound to TAR RNA ratio of 2 at pH 6.8 by UV thermal denaturation assay; assay type: nucleic-acid assay; details: Human immunodeficiency virus 1; outline: as §2
Nucleic Acid [8] = assay: Binding affinity to HIV1 TAR RNA assessed as change in melting temperature at compound to TAR RNA ratio of 4 at pH 6.8 by UV thermal denaturation assay; assay type: nucleic-acid assay; details: Human immunodeficiency virus 1

Row | Tm (Nucleic Acid [1]) [°C] | ΔTm (Nucleic Acid [2]) [°C] | SMILES | further results
1 | 78.2 | 9.3 | NC[C@@H]1O[C@H](O[C@H]2[C@@H](O)[C@H](O[C@@H]3[C@@H](O)[C@H](N)C[C@H](N)[C@H]3O[C@H]3O[C@H](CN)[C@@H](O)[C@H](O)[C@H]3N)O[C@@H]2Cn2cc(Cc3cccc(Cc4cn(C[C@H]5O[C@@H](O[C@@H]6[C@@H](O)[C@H](N)C[C@H](N)[C@H]6O[C@H]6O[C@H](CN)[C@@H](O)[C@H](O)[C@H]6N)[C@H](O)[C@@H]5O[C@H]5O[C@@H](CN)[C@@H](O)[C@H](O)[C@H]5N)nn4)c3)nn2)[C@H](N)[C@@H](O)[C@@H]1O | –
2 | 76.4 | 7.6 | C/C(CCc1cn(C[C@H]2O[C@@H](O[C@@H]3[C@@H](O)[C@H](N)C[C@H](N)[C@H]3O[C@H]3O[C@H](CN)[C@@H](O)[C@H](O)[C@H]3N)[C@H](O)[C@@H]2O[C@H]2O[C@@H](CN)[C@@H](O)[C@H](O)[C@H]2N)nn1)=C(/C)CCc1cn(C[C@H]2O[C@@H](O[C@@H]3[C@@H](O)[C@H](N)C[C@H](N)[C@H]3O[C@H]3O[C@H](CN)[C@@H](O)[C@H](O)[C@H]3N)[C@H](O)[C@@H]2O[C@H]2O[C@@H](CN)[C@@H](O)[C@H](O)[C@H]2N)nn1 | –
3 | 77.1 | 8.2 | NC[C@@H]1O[C@H](O[C@H]2[C@@H](O)[C@H](O[C@@H]3[C@@H](O)[C@H](N)C[C@H](N)[C@H]3O[C@H]3O[C@H](CN)[C@@H](O)[C@H](O)[C@H]3N)O[C@@H]2Cn2cc(CCCCc3cn(C[C@H]4O[C@@H](O[C@@H]5[C@@H](O)[C@H](N)C[C@H](N)[C@H]5O[C@H]5O[C@H](CN)[C@@H](O)[C@H](O)[C@H]5N)[C@H](O)[C@@H]4O[C@H]4O[C@@H](CN)[C@@H](O)[C@H](O)[C@H]4N)nn3)nn2)[C@H](N)[C@@H](O)[C@@H]1O | –
4 | 79.1 | 10.2 | NC[C@@H]1O[C@H](O[C@H]2[C@@H](O)[C@H](O[C@@H]3[C@@H](O)[C@H](N)C[C@H](N)[C@H]3O[C@H]3O[C@H](CN)[C@@H](O)[C@H](O)[C@H]3N)O[C@@H]2Cn2cc(COCc3cn(C[C@H]4O[C@@H](O[C@@H]5[C@@H](O)[C@H](N)C[C@H](N)[C@H]5O[C@H]5O[C@H](CN)[C@@H](O)[C@H](O)[C@H]5N)[C@H](O)[C@@H]4O[C@H]4O[C@@H](CN)[C@@H](O)[C@H](O)[C@H]4N)nn3)nn2)[C@H](N)[C@@H](O)[C@@H]1O | Activity (Nucleic Acid [4]): Active
5 | 74.9 | 6.1 | NC[C@@H]1O[C@H](O[C@H]2[C@@H](O)[C@H](O[C@@H]3[C@@H](O)[C@H](N)C[C@H](N)[C@H]3O[C@H]3O[C@H](CN)[C@@H](O)[C@H](O)[C@H]3N)O[C@@H]2Cn2cc(CCCCCCc3cn(C[C@H]4O[C@@H](O[C@@H]5[C@@H](O)[C@H](N)C[C@H](N)[C@H]5O[C@H]5O[C@H](CN)[C@@H](O)[C@H](O)[C@H]5N)[C@H](O)[C@@H]4O[C@H]4O[C@@H](CN)[C@@H](O)[C@H](O)[C@H]4N)nn3)nn2)[C@H](N)[C@@H](O)[C@@H]1O | –
6 | 78.5 | 9.6 | NC[C@@H]1O[C@H](O[C@H]2[C@@H](O)[C@H](O[C@@H]3[C@@H](O)[C@H](N)C[C@H](N)[C@H]3O[C@H]3O[C@H](CN)[C@@H](O)[C@H](O)[C@H]3N)O[C@@H]2Cn2cc(Cc3ccc(Cc4cn(C[C@H]5O[C@@H](O[C@@H]6[C@@H](O)[C@H](N)C[C@H](N)[C@H]6O[C@H]6O[C@H](CN)[C@@H](O)[C@H](O)[C@H]6N)[C@H](O)[C@@H]5O[C@H]5O[C@@H](CN)[C@@H](O)[C@H](O)[C@H]5N)nn4)cc3)nn2)[C@H](N)[C@@H](O)[C@@H]1O | –

Second part, the compound before the results:

Row | SMILES | Tm (Nucleic Acid [1]) [°C] | ΔTm (Nucleic Acid [2]) [°C] | further results
7 | NC[C@@H]1O[C@H](O[C@H]2[C@@H](O)[C@H](O[C@@H]3[C@@H](O)[C@H](N)C[C@H](N)[C@H]3O[C@H]3O[C@H](CN)[C@@H](O)[C@H](O)[C@H]3N)O[C@@H]2CO)[C@H](N)[C@@H](O)[C@@H]1O [FRAMYCETIN] | 69.1 | 0.2 | IC50 (Nucleic Acid [3]): 0.417 µM; Kd (Nucleic Acid [3]): < 1 µM
8 | NC[C@@H]1O[C@H](O[C@H]2[C@@H](O)[C@H](O[C@@H]3[C@@H](O)[C@H](N)C[C@H](N)[C@H]3O[C@H]3O[C@H](CN)[C@@H](O)[C@H](O)[C@H]3N)O[C@@H]2Cn2cc(COCCCCCCCCCCCCOCc3cn(C[C@H]4O[C@@H](O[C@@H]5[C@@H](O)[C@H](N)C[C@H](N)[C@H]5O[C@H]5O[C@H](CN)[C@@H](O)[C@H](O)[C@H]5N)[C@H](O)[C@@H]4O[C@H]4O[C@@H](CN)[C@@H](O)[C@H](O)[C@H]4N)nn3)nn2)[C@H](N)[C@@H](O)[C@@H]1O | 72.1 | 3.3 | –
9 | NC[C@@H]1O[C@H](O[C@H]2[C@@H](O)[C@H](O[C@@H]3[C@@H](O)[C@H](N)C[C@H](N)[C@H]3O[C@H]3O[C@H](CN)[C@@H](O)[C@H](O)[C@H]3N)O[C@@H]2Cn2cc(CCCc3cn(C[C@H]4O[C@@H](O[C@@H]5[C@@H](O)[C@H](N)C[C@H](N)[C@H]5O[C@H]5O[C@H](CN)[C@@H](O)[C@H](O)[C@H]5N)[C@H](O)[C@@H]4O[C@H]4O[C@@H](CN)[C@@H](O)[C@H](O)[C@H]4N)nn3)nn2)[C@H](N)[C@@H](O)[C@@H]1O | 78.2 | 9.3 | Tm (Nucleic Acid [5]): 80.4 °C; Tm (Nucleic Acid [6]): 81.3 °C; ΔTm (Nucleic Acid [7]): 11.5 °C; ΔTm (Nucleic Acid [8]): 12.4 °C
10 | NC[C@@H]1O[C@H](O[C@H]2[C@@H](O)[C@H](O[C@@H]3[C@@H](O)[C@H](N)C[C@H](N)[C@H]3O[C@H]3O[C@H](CN)[C@@H](O)[C@H](O)[C@H]3N)O[C@@H]2Cn2cc(COCCCCCCCCOCc3cn(C[C@H]4O[C@@H](O[C@@H]5[C@@H](O)[C@H](N)C[C@H](N)[C@H]5O[C@H]5O[C@H](CN)[C@@H](O)[C@H](O)[C@H]5N)[C@H](O)[C@@H]4O[C@H]4O[C@@H](CN)[C@@H](O)[C@H](O)[C@H]4N)nn3)nn2)[C@H](N)[C@@H](O)[C@@H]1O | 74.3 | 5.4 | –
